In one data set the test system is MCF7. Briefly: Growth inhibition of human MCF7 cells after 48 hrs by sulforhodamine B assay. Format: functional. The gist of the method:
(§1)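 Cells in 96-well plates were exposed for 48 h at 37 °C in 5% CO2 to compounds at 0.25, 2.5, 25 and […] in DMSO/RPMI. Doxorubicin was the positive control at […]. Cells were then fixed with 50% trichloroacetic acid and stained with sulforhodamine B, with protein read at 540 nm. TGI (the concentration where T = T0) was taken by non-linear regression of each cell line's concentration-response curve.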

Data set [1] is described as follows: Growth inhibition of human NCI/ADR cells after 48 hrs by sulforhodamine B assay. Format: functional. The gist of the method:
as §1
(The SRB assay estimates cell density from bound dye.)

Another data set concerns U-251. The data set is described as follows: Growth inhibition of human U251 cells after 48 hrs by sulforhodamine B assay. In kind it is functional. The gist of the method:
as §1

A further data set deals with OVCAR-3. Briefly: Growth inhibition of human OVCAR3 cells after 48 hrs by sulforhodamine B assay. Format: functional. In a few lines: as §1
Another data set deals with 786-0. The data set is described as follows: Growth inhibition of human 786-0 cells after 48 hrs by sulforhodamine B assay. In kind it is functional. In a few lines:
as §1

Another data set has as its system NCI-H460. Briefly: Growth inhibition of human NCI-H460 cells after 48 hrs by sulforhodamine B assay. Format: functional. The gist of the method: as §1
Data set [2] can be described thus: Growth inhibition of human HaCaT cells after 48 hrs by sulforhodamine B assay. In kind it is cell-based. The gist of the method:
as §1

The next data set deals with HT-29. The data set is described as follows: Growth inhibition of human HT-29 cells after 48 hrs by sulforhodamine B assay. Format: functional. In a few lines: as §1

Where only a bound is given, the exact number is not on record here.

Data on 9 compounds can be found in ChEMBL document CHEMBL2034868, “Synthesis of methoxylated goniothalamin, aza-goniothalamin and γ-pyrones and their in vitro evaluation against human cancer cells” (Bioorg Med Chem, 2012).

One may read the TGI as the concentration giving total growth inhibition. A high value points to less potent growth arrest. `COc1cc(/C=C/C2CC=CC(=O)N2)cc(OC)c1` (configuration not stated): the GI in the data set with MCF7 came to 146.4 µM; in data set [1], 203.2 µM; in the data set on U-251, 169.9 µM; with OVCAR-3 it was 232.1 µM; in the data set on 786-0, 173.4 µM; in the data set with NCI-H460, 145.5 µM. In the data set on HT-29, this compound came in with a GI of 196.6 µM. The same compound gave a total growth inhibition concentration (TGI) at 48 h in data set [2] of 212 µM.
Take `COc1cc(/C=C/C2CC=CC(=O)N2)cc(OC)c1OC` (configuration not stated): the GI (in the data set on MCF7; in data set [1]; in the data set with U-251; in the data set with OVCAR-3; in the data set on 786-0; in the data set with NCI-H460) was above 864.1 µM throughout. Moreover, the GI in the data set with HT-29 was above 864.1 µM. In data set [2], this compound displayed a total growth inhibition concentration (TGI) at 48 h above 864 µM.
Take `O=C1C=CCC(/C=C/c2ccccc2C(F)(F)F)O1` (racemic): the GI came out at 50.4 µM with MCF7; 75.5 µM in data set [1]; 43.4 µM in the data set on U-251; 295.6 µM in the data set on OVCAR-3; 52.3 µM in the data set with 786-0; 241.5 µM in the data set with NCI-H460. Further, in the data set with HT-29, the GI came out at 71.7 µM. Further, the concentration for total growth inhibition (TGI) at 48 h in data set [2] amounted to 82.7 µM.
With `COc1ccc(/C=C/C2CC=CC(=O)N2)cc1OC` (configuration not stated), the GI (with MCF7; in data set [1]; in the data set with U-251; in the data set with OVCAR-3; in the data set on 786-0; in the data set with NCI-H460) was above 964.1 µM in each case. In the data set on HT-29, the GI was above 964.1 µM. The TGI at 48 h in data set [2] was above 964 µM.
Take `COc1ccc(/C=C/C2CC=CC(=O)N2)cc1` (configuration not stated): the GI in the data set on MCF7 was above 1090.4 µM; in data set [1] it was 841.7 µM; with U-251, 981.3 µM; with OVCAR-3, 786.8 µM; in the data set with 786-0, above 1090.4 µM; in the data set with NCI-H460, above 1090.4 µM. This compound also showed a GI with HT-29 above 1090.4 µM. The compound further yielded a TGI at 48 h in data set [2] above 1090 µM.
Consider `O=C1C=COC(/C=C/c2ccc3c(c2)OCO3)C1` (configuration not stated), for which the GI with MCF7 stood at 81.4 µM; in data set [1] it was 186.8 µM; in the data set on U-251, 77 µM; with OVCAR-3, 101.7 µM; in the data set with 786-0, 104.1 µM; with NCI-H460, 147.4 µM. Further, in the data set on HT-29, the GI amounted to 126.9 µM. In data set [2], this compound returned a TGI at 48 h of 145 µM.
On to `O=C1C=CCC(/C=C/c2ccccc2)N1` (configuration not stated), for which the GI in the data set with MCF7 is 607.4 µM; in data set [1], 966.6 µM; in the data set with U-251, 797.6 µM; in the data set on OVCAR-3 it was above 1254.8 µM; in the data set on 786-0 it was above 1254.8 µM; in the data set with NCI-H460, 928.5 µM. In the data set with HT-29, the GI was 1195.8 µM. Also, the concentration for total growth inhibition (TGI) at 48 h in data set [2] is above 1250 µM.
Turning to `O=C1C=COC(/C=C/c2ccc(C(F)(F)F)cc2)C1` (configuration not stated), the GI was found to be 41.2 µM with MCF7; 51.6 µM in data set [1]; 38.6 µM with U-251; 58.2 µM in the data set on OVCAR-3; 39.6 µM in the data set with 786-0; 95.6 µM in the data set with NCI-H460. In the data set on HT-29, this compound displayed a GI of 33.3 µM. This compound also displayed a TGI at 48 h in data set [2] of 123 µM.
For `O=C1C=COC(/C=C/c2ccccc2)C1` (configuration not stated), the GI with MCF7 was 152.6 µM; in data set [1] it was 105.3 µM; with U-251 it was 121.8 µM; with OVCAR-3 it was 58.2 µM; in the data set on 786-0, 138.2 µM; in the data set with NCI-H460, 82.4 µM. The same compound gave a GI in the data set on HT-29 of 123.6 µM. In data set [2], this compound showed a TGI at 48 h of 126 µM.
